Experimental data of several laboratories.
Compare with care: the assays were run in different laboratories.
Target: Serine/threonine-protein kinase VRK2 (VRK2, Homo sapiens, UniProt Q86Y07)

| SMILES | assay | conditions | remaining binding |
| --- | --- | --- | --- |
| COc1cnc(Nc2cccc(S(N)(=O)=O)c2)nc1N1CCN(c2ccccc2)C(=O)C1 | binding, competition with immobilised ligand | 1 µM | 89% |
| CCCNc1nc(C#Cc2ccc(Cl)s2)nc2c1ncn2[C@H]1[C@H](O)[C@H](O)[C@]2(C(=O)NC)C[C@H]12 | binding, competition with immobilised ligand | 10 µM | 31% |
| C[C@@H](c1ccc(-n2cnc3c(N)ncnc32)cc1)N1CCc2nn(C)c(Cc3ccccc3)c2C1=O | binding, competition with immobilised ligand | 0.1 µM | 47% |
| Cc1noc([C@H]2C[C@@H](c3ccc(C(F)(F)F)cc3)CN(C(=O)N3CCS(=O)(=O)C3)C2)n1 | cell-free assay, competition with immobilised ligand | 1 µM | 91% |
| C[C@H]1CCN(c2nccc(-c3cnn4ncccc34)n2)C1 | binding | 1 µM | 81% |
| O=C(Nc1c[nH]nc1C(=O)NC1CCNCC1)c1cc(F)cc(F)c1 | binding, competition with immobilised ligand | 1 µM | 100% |
| COc1cnc(Nc2cccc(S(N)(=O)=O)c2)nc1N1CCN(c2ccccc2)CC1 | binding, competition with immobilised ligand | 1 µM | 69% |
| CN(c1nccc(-c2cnn3ncccc23)n1)C1CC1 | binding | 1 µM | 100% |
| O=C(c1ccc(Nc2ncc(Cl)c(-c3cc4ccccc4s3)n2)cc1)N1CCC(N2CCCC2)CC1 | binding, competition with immobilised ligand | 1 µM | 70% |
| COc1ccnn2ncc(-c3ccnc(N(C)C)n3)c12 | binding | 1 µM | 100% |
| O=C(c1ccc(Nc2nccc(-c3cc4ccccc4s3)n2)cc1)N1CCC(N2CCCC2)CC1 | binding, competition with immobilised ligand | 1 µM | 35% |
| CC(=O)C1=C(C)N(c2cccc(C(F)(F)F)c2)C(=O)N[C@@H]1c1ccc(C#N)nc1 | cell-free assay, competition with immobilised ligand | 1 µM | 77.6% |
| CN(C)c1ncc(F)c(-c2cnn3ncccc23)n1 | binding | 1 µM | 100% |
| NS(=O)(=O)c1cc(NC(=O)Cc2ccccc2)ccc1Oc1cccc(Cl)c1 | cell-free assay, competition with immobilised ligand | 1 µM | 100% |
| C=CC(=O)N1CCC(C(=O)NCC(=O)N2CCN(c3nc(-c4cnc(N)nc4C(F)F)nc(N4CCOCC4)n3)CC2)CC1 | binding, competition with immobilised ligand | 1 µM | 93% |
| O=C(NCCCN1CCOCC1)c1ccc(Nc2ncc(Cl)c(-c3ccc(Cl)s3)n2)cc1 | binding, competition with immobilised ligand | 1 µM | 64% |
| CN(C)c1nccc(-c2cnn3ncccc23)n1 | binding | 1 µM | 80% |
| CC1=C(C#N)C(c2ccc3c(c2)c(NC(=O)c2ccccc2C)nn3C)C(C#N)=C(C)N1 | cell-free assay, competition with immobilised ligand | 1 µM | 72% |
| CN(C)c1nccc(-c2cnc3ncccn23)n1 | binding | 1 µM | 64% |
| CC(C)CC(=O)N1CCc2nc(-c3ccc(Br)cc3)nc(N(C)Cc3ccccc3)c2C1 | cell-free assay, competition with immobilised ligand | 0.1 µM | 77% |
| N[C@H]1CCN(c2nccc(-c3cnn4ncccc34)n2)C1 | binding | 1 µM | 83% |
| CN([C@@H]1CCc2c(CC(=O)O)c3cc(S(C)(=O)=O)ccc3n2C1)S(=O)(=O)c1ccc(F)cc1 | cell-free assay, competition with immobilised ligand | 1 µM | 94% |
